Screens: PubChem, several laboratories
Only some compounds are listed: those with a hit (about 3.7% of all), similar ones and a draw of the others.
MPTP block – inhibitors of mitochondrial permeability transition pore; AID 602449; inhibition, % at 10 µM; isolated mouse mitochondria, Ca2+ swelling absorbance, 30 min; hit rate 1.4% among 360,000;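 active means inhibition of 50% or more, scaled per plate between neutral and stimulator controls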;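 further: 0% = DMSO wells given calcium and 100% = 1 mM EGTA wells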
procasp3 activ – procaspase-3 (human) activation; activation, % at 8.5 µM; recombinant procaspase-3 D3A, Ac-DEVD-pNA absorbance 405 nm; hit rate 0.11% among 330,000; P42574;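 active means activation above the mean of all tested compounds plus 3 SD, cut at about 21% in these data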;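 further: 0% = DMSO alone and 100% = DMSO wells spiked with extra 5 µM PC-3 D3A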
Target sequence (P42574 whole entry D9A/D28A/D175A): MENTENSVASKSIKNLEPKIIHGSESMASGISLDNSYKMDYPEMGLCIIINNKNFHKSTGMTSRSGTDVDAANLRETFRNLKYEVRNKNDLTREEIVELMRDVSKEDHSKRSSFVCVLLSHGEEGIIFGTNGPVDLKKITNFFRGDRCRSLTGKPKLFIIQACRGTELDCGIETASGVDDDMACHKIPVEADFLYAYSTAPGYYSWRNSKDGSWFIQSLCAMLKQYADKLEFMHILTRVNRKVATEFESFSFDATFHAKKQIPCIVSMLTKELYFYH
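assay system = Procaspase-3 D3A mutant | signal = absorbance at 405 nm, 0 and 120 min | times = 1 h preincubation plus 2 h reaction at 25 °C | repeats = single replicate | read-out = % activation between DMSO and enzyme-spiked controls | medium = Zinc-free HEPES saline buffer with Triton X-100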
NR3A LBD binder – modulates the human NR3A ligand-binding domain. NR3A LBD differential scanning fluorimetry, Tm shift; 0% = protein alone, 100% = glycine-bound protein. Tm shift relative to glycine control, % at 25 µM. hit rate 2.5% among 340,000. AID 1259313;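 active means melting temperature shift of at least 10% of the positive control shift, at one fixed dose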
procasp7 counter – activates human procaspase-7, counter-screen for procaspase-3 activators; P55210; recombinant procaspase-7, Ac-DEVD-pNA absorbance 405 nm; D23A/D198A/D206A triple mutant, cannot self-cleave; scale: DMSO 0, 5 µM enzyme 100; activation, % at 8.5 µM; hit rate 0.093% among 330,000; AID 463210;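 active means percent activation above the screen-wide mean plus 3 SD, cut at about 25% in these data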
Target sequence (P55210 whole entry D23A/D198A/D206A): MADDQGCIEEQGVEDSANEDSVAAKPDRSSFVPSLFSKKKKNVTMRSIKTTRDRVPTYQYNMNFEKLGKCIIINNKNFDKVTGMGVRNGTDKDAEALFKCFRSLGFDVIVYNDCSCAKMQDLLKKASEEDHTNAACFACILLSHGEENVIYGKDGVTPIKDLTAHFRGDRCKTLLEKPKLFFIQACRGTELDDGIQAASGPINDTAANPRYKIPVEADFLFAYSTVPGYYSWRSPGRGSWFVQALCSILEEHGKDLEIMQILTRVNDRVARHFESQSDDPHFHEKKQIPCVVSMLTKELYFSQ
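Assay system – Uncleavable procaspase-7 mutant enzyme · Quantity – 2 µM procaspase-7 mutant as dispensed · Times – 1 h preincubation, 2 h reaction · Dosing – single nominal 8.5 µM compound dose, 0.8% DMSO final · Buffer or medium – Zinc-free 50 mM HEPES buffer, pH 7.4, with NaCl and Triton X-100 · Detection – Epi-absorbance of released pNA at 405 nm, two timepoints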
aDG glyco up – increases alpha dystroglycan glycosylation | Pro5-aDG cells, alpha-DG glycosylation AlphaScreen (IIH6); 0% Pro5, 100% B10-LARGE cell signal | activation, % at 10 µM | hit rate 0.22% among 360,000 | AID 624168;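 active means activation of at least 8% versus controls, or a plate z-score of at least 8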;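 further: Pro5 are CHO cells carrying HIG-tagged alpha-DG that lacks glycosylation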
Numbers without * were called inactive; . = not tested or not shown.

SMILES | MPTP block | procasp3 activ | NR3A LBD binder | procasp7 counter | aDG glyco up
CCCc1cc(=O)oc2c(C)c(OS(C)(=O)=O)ccc12 | 0 | 3 | 16* | 6 | 0
O=C(O)c1ccc(-c2ccc(/C=N/Nc3ccc([N+](=O)[O-])cc3)o2)cc1 | 15 | -9 | 10* | -2 | 0
CC(=O)Nc1ccc(-c2csc(N/N=C\c3ccncc3)n2)cc1 | 2 | -10 | 15* | -18 | 0
COc1ccc(C2CC(=O)Oc3cc(O)cc(O)c32)cc1 (configuration not stated) | 0 | -2 | -4 | 12 | 0
COC(=O)c1cc(=O)nc(NN=Cc2ccco2)s1 | -1 | . | . | . | 1
C/C(N)=C(/C#N)C(=O)CSc1nn(-c2ccc(Cl)cc2)c(=S)s1 | -1 | 8 | 13* | -5 | 0
C[C@]12CCC(O)CC1CCC1C2CC[C@]2(C)C(c3cc(C(F)(F)F)n[nH]3)CCC12 (some centres not stated) | -3 | 1 | 24* | 3 | 0
COc1cc(C(=O)Nc2c(C(=O)O)[nH]c3ccc(Br)cc23)cc(OC)c1OC | 0 | 2 | 10* | 5 | 0
O=C(COC(=O)c1ccc2c(c1)OCO2)NC1CCCCC1 | -1 | 2 | 2 | 3 | 0
CC(CNC(=O)COC(=O)c1cccnc1Cl)c1ccccc1 (configuration not stated) | -1 | . | -2 | . | 0
Cc1cc(F)ccc1C(O)c1ncc(-c2ccccc2F)[nH]1 (configuration not stated) | 1 | . | . | . | 0
O=C(NN1C(=O)/C(=C/c2cccc(O)c2)SC1=S)c1ccccc1O | 1 | -6 | 23* | -9 | 0
Cc1ccc(OCC(=O)OCC(=O)N2c3ccccc3CC2C)cc1C (configuration not stated) | -1 | 8 | 1 | 7 | 0
CCN1CCN(c2ccc(S(=O)(=O)N3CCOCC3)cc2NC(=O)C2CCC(C(C)(C)C)CC2)CC1 (configuration not stated) | -1 | . | 19* | . | 1
CCOc1c(OC(C)=O)ccc(/C=C/c2ccc3cccc(OC(C)=O)c3n2)c1[N+](=O)[O-] | 21 | 5 | -7 | 7 | 0
C=CCNC(=S)Nc1ccc(OC(F)F)c(Cl)c1 | 2 | 5 | -11 | -1 | 0
Cc1ccc(C(=O)Nc2nc3ccccc3s2)s1 | -3 | 3 | 18* | 3 | 0
COc1ccc2c(Cl)c(C(=O)N/N=C/c3c(C)[nH]c4ccccc34)sc2c1 | 0 | -3 | 32* | 2 | 0
COc1ccccc1-c1oc2ccccc2c1-c1ccc2cc[nH]c2c1 | 2 | 0 | 21* | 3 | 3
COc1ccc(/C(C)=N/N=C(\C)c2ccc(OC)cc2OC)c(OC)c1 | 2 | 6 | 12* | 0 | 0
Cc1ccc(NC(=S)N2CCOCC2)c(C)c1 | -2 | -3 | 16* | 3 | 0
C[C@@H]1COc2cc(N3CCC[C@@H]3CO)ccc2S(=O)(=O)N1 | -1 | . | . | . | 0
O=C(COC(=O)C1(c2ccc(F)cc2)CCCC1)NCc1ccc2c(c1)OCO2 | 26 | -1 | 16* | 10 | 1
CC(C)C[C@@H](COCc1ccc([N+](=O)[O-])cc1)N1CCN(C(=O)c2ccc(C(F)(F)F)cc2)CCC1=O | -1 | . | . | . | 0
Cc1cc(C)c(C(=O)COC(=O)C2CC3CCCC(C2)C3=O)c(C)c1 (configuration not stated) | -1 | 5 | -1 | -5 | 0
SMILES | MPTP block | procasp3 activ | NR3A LBD binder | procasp7 counter | aDG glyco up
O=C(CCNc1ccc(Br)cc1)c1cccc([N+](=O)[O-])c1 | 6 | -22 | -3 | -22 | 0
CCOc1ccc(-c2ccc(/C=C3/C(=N)N4C=CSC4=NC3=O)o2)c([N+](=O)[O-])c1 | 4 | -6 | 14* | 1 | 0
COc1cc(NC(=O)C2CC(c3ccccc3O)=NO2)cc(OC)c1OC (configuration not stated) | 0 | . | . | . | 0
CCCCn1nnnc1C(c1cc2ccccc2o1)N(C)Cc1ccc(Cl)cc1 (configuration not stated) | 0 | . | . | . | 0
O=C(N/N=C/c1c[nH]c2ccccc12)c1cccc([N+](=O)[O-])c1 | 0 | -4 | 25* | 1 | 0
Cc1c(C(=O)Nc2ccc3c(c2)OCCO3)sc2nc(-c3ccccc3)cn12 | 9 | 0 | 27* | 5 | 2
O=C(NN=Cc1ccccc1)NN=Cc1ccccc1 | 1 | . | 0 | . | 0
CCCCc1nc(N2CCOCC2)c(C#N)c2c1COC(C)(C)C2 | -2 | -5 | 15* | 8 | 0
OCc1ncc(-c2ccccc2)s1 | 0 | -3 | 10* | 2 | 0
Cc1c(C)n(CCN(C)C)c2ccc(C(=O)OCCN(C)C)cc12 | 0 | -5 | 0 | 0 | 1
CC(C)Cn1c(N)c(C(=O)COC(=O)c2ccc3c(c2)OCCO3)c(=O)n(C)c1=O | 8 | -3 | 0 | 4 | 6
COc1cccc(/C=C/C(=O)Nc2ccc3c(c2)OCCO3)c1OC | -2 | -4 | 20* | -6 | 0
CCOc1ccc2nc(NC(=O)CSc3ccc(Cl)cc3)sc2c1 | 19 | 4 | 10* | 12 | 0
Cc1[nH]n(C(N)=S)c(=O)c1N=Nc1cc(-c2ccc(Br)cc2)[nH]n1 | 0 | -8 | 24* | 5 | 0
Cc1cccc(C(=O)Nc2nc(C)c(C(=O)Nc3ccc4c(c3)CCC4)s2)c1 | 1 | 0 | 28* | -2 | 0
COc1ccc(CCC(=O)Nc2cccc(Cl)c2)cc1 | 2 | 5 | -2 | 2 | 0
CCCCCNC(=O)C(C1CC1)n1c(=O)c(-c2ccco2)nc2ccccc21 (configuration not stated) | -2 | . | . | . | 4
Cc1ccc(-c2[nH]nc(N)c2N=Nc2cccc(Cl)c2C)cc1 | 18 | . | 28* | . | 0
